From PubChem BioAssay
DENV2 CPE rescue = inhibitors of DENV2 cytopathic effect; DENV2-infected cells, cytopathic effect rescue, plate reader; CPE inhibition, % at 9.99 µM; actives 1.7% (n = 350,000); in the data active means CPE inhibition above about 20%, passing the limit was not always enough; inconclusive means no clear call, values can overlap the other calls; tested in BHK-21 cells
SIRT5 block = blocks human SIRT5 desuccinylation of peptide; AID 652115; Q9NXA8; actives 1.1% (n = 330,000); inhibition, % at 15 µM; Purified SirT5, succinyl-peptide AMC, trypsin-coupled fluorescence; in the data active means inhibition above about 15%; inconclusive means no clear call, values can overlap the other calls
Target sequence (Q9NXA8 whole entry, looked up): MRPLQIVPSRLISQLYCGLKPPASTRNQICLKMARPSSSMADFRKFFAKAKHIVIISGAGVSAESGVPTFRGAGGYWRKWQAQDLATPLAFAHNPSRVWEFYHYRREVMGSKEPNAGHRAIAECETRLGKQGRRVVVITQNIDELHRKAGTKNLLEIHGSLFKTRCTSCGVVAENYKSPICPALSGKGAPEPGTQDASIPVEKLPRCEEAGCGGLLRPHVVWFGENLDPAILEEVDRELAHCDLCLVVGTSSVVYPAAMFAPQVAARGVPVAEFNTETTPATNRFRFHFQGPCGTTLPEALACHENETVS
E-sel inducer = induces E-selectin expression in human endothelial cells. P16581. HUVEC E-selectin immunofluorescence imaging; normalized: neutral wells 0, TNF-alpha wells 100. activation, % at 7.58 µM. actives 0.37% (n = 260,000);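 active means mean E-selectin-positive cell signal at least 10% of the positive control, reached in at least 60% of replicates, without over 20% cell loss; inconclusive means no rule given, readout overlaps actives, possibly toxicity-flagged; inactive means the rest, including those meeting only one limit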
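Material: HUVEC primary endothelial cells; Amount: 3,000 cells per well; Dosing: single concentration; Medium: EGM-2 growth medium on 0.1% gelatin-coated wells; Read-out basis: percent E-selectin-positive cells; Signal: immunofluorescence imaging; Control set: TNF-alpha, DMSO.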
A number is an active result; i = inactive; ? = inconclusive; nt = not tested or not shown; ! = not confirmed by another sample. Only some compounds are listed: those with a hit (about 2.8% of all), similar ones and a draw of the others.

SMILES	DENV2 CPE rescue	SIRT5 block	E-sel inducer
O=C(CSc1nnc(NC(=O)c2ccccc2F)s1)NC1CCCC1	i	i	nt
C[C@H](CO)N1C[C@H](C)[C@@H](CN(C)S(=O)(=O)c2cn(C)cn2)Oc2ccc(NC(=O)Nc3ccccc3)cc2CC1=O	i	i	i
C[C@H]1CN([C@@H](C)CO)C(=O)Cc2cc(NC(=O)Nc3cccc4ccccc34)ccc2O[C@H]1CN(C)S(C)(=O)=O	i	i	i
COc1ccc(S(=O)(=O)Nc2ccc3c(c2)CC(=O)N([C@@H](C)CO)C[C@@H](C)[C@@H](CN(C)S(=O)(=O)c2ccccc2)O3)cc1	?	nt	i
CC(=O)N[C@@H]1CC[C@@H](CCNC(=O)Nc2ccc(C(F)(F)F)cc2)O[C@@H]1CO	i	i	i
COc1ccc(OC)c(C2=NOC(C(=O)Nc3c(C)n(C)n(-c4ccccc4)c3=O)C2)c1 (stereo not drawn)	81	i	i
COc1ccccc1NC(=O)N[C@H]1CC[C@H](CCn2cc(-c3ccccc3OC)nn2)O[C@@H]1CO	i	i	i
COc1ccccc1NC(=O)N[C@H]1CC[C@H](CCNS(=O)(=O)c2ccc(C)cc2)O[C@@H]1CO	i	i	i
C=CCNC(=O)[C@H]1[C@@H]2C(=O)O[C@@H](c3ccccc3)[C@@H](c3ccccc3)N2[C@@H](c2ccc(OCCO)cc2)[C@]12C(=O)Nc1ccccc12	i	i	nt
C[C@@H]1CN([C@@H](C)CO)C(=O)c2cccc(NC(=O)Nc3ccc4c(c3)OCO4)c2O[C@H]1CN(C)C(=O)Nc1ccc(C(F)(F)F)cc1	i	i	i
C[C@H](CO)N1C[C@H](C)[C@H](CN(C)Cc2ccc(C(=O)O)cc2)Oc2ccc(NC(=O)Cc3cn(C)c4ccccc34)cc2C1=O	70	i	i
Cc1cc2c(cc1C)-n1nnnc1C(N1CCCC1)C(=O)N2 (stereo not drawn)	i	i	i
CCC(=O)N1C[C@H](C)[C@@H](OC)CN(C)C(=O)c2ccc(NC(=O)C3CCOCC3)cc2OC[C@H]1C	nt	nt	i
C[C@H](CO)N1C[C@H](C)[C@@H](CN(C)C(=O)Nc2ccc(C(F)(F)F)cc2)OCCCC[C@H](C)Oc2ccc(NC(=O)Nc3cccc4ccccc34)cc2C1=O	i	i	i
CCC(=O)Oc1ccc(C(CC)C(CC)c2ccc(OC(=O)CC)cc2)cc1 (stereo not drawn)	42	i	i
COc1ccc(S(=O)(=O)Nc2ccc3c(c2)C(=O)N([C@@H](C)CO)C[C@@H](C)[C@@H](CN(C)Cc2ccc4c(c2)OCO4)OCCCC[C@@H](C)O3)cc1	i	i	i
Cc1ccc(S(=O)(=O)Nc2ccc3c(c2)C(=O)N([C@@H](C)CO)C[C@@H](C)[C@H](CN(C)S(=O)(=O)c2cccs2)OCCCC[C@@H](C)O3)cc1	i	i	i
COc1ccccc1-c1ccc2c(c1)O[C@H](CN(C)S(=O)(=O)c1ccc(F)cc1)[C@H](C)CN([C@@H](C)CO)S2(=O)=O	i	18	i
C[C@H](CO)N1C[C@H](C)[C@H](CN(C)C(=O)Nc2ccc(-c3ccccc3)cc2)OCc2ccccc2-c2ccccc2C1=O	i	i	i
Cc1cc(C)nc(N/N=C/c2ccccc2)n1	nt	i	nt
CC(C)NC(=O)N[C@H]1CC[C@@H](CCn2cc(-c3ccccc3)nn2)O[C@@H]1CO	i	i	i
CC(=O)N1CC2(C1)[C@@H](c1ccccc1)[C@@H](CO)N2Cc1cccc(Cl)c1	i	i	i
C[C@H]1CN([C@@H](C)CO)S(=O)(=O)c2ccc(C#CC3CCCC3)cc2O[C@@H]1CN(C)Cc1cccnc1	i	17	i
C[C@H]1CCCCO[C@H](CN(C)S(=O)(=O)c2ccccc2)[C@@H](C)CN([C@@H](C)CO)C(=O)c2cc(NS(=O)(=O)c3ccc(F)cc3)ccc2O1	i	i	i
COc1ccc2c3c([nH]c2c1)[C@H](CO)N(C(=O)C1CC1)CC31CN(C(=O)NC(C)C)C1	30	i	i
SMILES	DENV2 CPE rescue	SIRT5 block	E-sel inducer
C[C@@H]1CN([C@H](C)CO)S(=O)(=O)c2ccc(C#Cc3ccccn3)cc2O[C@@H]1CN(C)Cc1cccc(F)c1	i	26.8	i
C[C@H](CO)N1C[C@H](C)[C@@H](CN(C)S(=O)(=O)c2ccccc2)Oc2ccc(NS(=O)(=O)c3cccs3)cc2CC1=O	i	i	i
C[C@@H]1CN([C@@H](C)CO)S(=O)(=O)c2ccc(C#Cc3ccc(F)cc3)cc2O[C@H]1CN(C)C(=O)NC1CCCCC1	i	19	i
COc1ccc(N2CCN(C(=O)CN(C)S(=O)(=O)c3cc(C)ccc3OC)CC2)cc1	nt	19	i
Cc1ccccc1-c1ccc([C@H]2[C@@H](CO)N3CCCCN(S(=O)(=O)c4cn(C)cn4)C[C@H]23)cc1	i	i	i
C[C@@H]1CCCCO[C@H](CN(C)S(=O)(=O)c2ccc(F)cc2)[C@@H](C)CN([C@@H](C)CO)C(=O)c2cc(NS(=O)(=O)c3ccccc3)ccc2O1	i	16.9	i
CCc1ccc(NC(=O)CSCc2nc(N)nc(Nc3ccccc3CC)n2)cc1	nt	nt	i
COc1cccc(S(=O)(=O)N(C)C[C@@H]2Oc3ncc(-c4cc5ccccc5o4)cc3C(=O)N([C@H](C)CO)C[C@@H]2C)c1	i	i	i
Cc1noc(C)c1NC(=O)N(C)C[C@H]1Oc2ccc(NC(=O)CCN3CCOCC3)cc2C(=O)N([C@@H](C)CO)C[C@H]1C	?	i	i
Cc1nnc(SCC(=O)Nc2ccc(F)cc2F)n(N)c1=O	i	i	nt
COc1ccc(NC(=O)c2cc3ccccc3cc2O)cc1	46	i	nt
CCCC#Cc1ccc2c(c1)O[C@H](CN(C)C)[C@@H](C)CN([C@H](C)CO)S2(=O)=O	i	i	i
COC(=O)c1sc2ccccc2c1N	i	nt	i
C[C@H]1CN([C@@H](C)CO)C(=O)c2cc(NC(=O)Nc3ccc(C(F)(F)F)cc3)ccc2O[C@H]1CN(C)CC1CC1	i	i	i
C[C@@H]1CN([C@H](C)CO)C(=O)c2cccc(NC(=O)CCCCCC(=O)Nc3ccccc3N)c2O[C@H]1CN(C)Cc1ccc(Cl)c(Cl)c1	i	15	i
Cc1ccccc1S(=O)(=O)N1CCCCN2[C@@H](CO)[C@@H](c3ccc(-c4cncnc4)cc3)[C@@H]2C1	i	i	i
C[C@H]1CN([C@@H](C)CO)C(=O)Cc2cc(NS(=O)(=O)c3cccs3)ccc2O[C@@H]1CN(C)S(=O)(=O)c1ccccc1	41.0	i	i
C[C@@H]1CCCCO[C@H](CN(C)S(=O)(=O)c2ccc(Cl)cc2)[C@@H](C)CN([C@@H](C)CO)C(=O)c2cc(NS(=O)(=O)c3cccs3)ccc2O1	69	i	i
O=C(Cc1ccccn1)N1CC(=O)N2[C@@H](CO)[C@H](c3ccc(C#CC4CCCCC4)cc3)[C@@H]2C1	i	i	i
COc1cccc(C#Cc2cnc3c(c2)C(=O)N([C@H](C)CO)C[C@H](C)[C@@H](CN(C)C)O3)c1	i	i	i
O=C(Nc1ccccc1)C1=C[C@@H](c2ccc(C(F)(F)F)cc2)C[C@@H](OCCCCO)O1	46!	i	i
C[C@H](CO)N1C[C@H](C)[C@@H](CN(C)C(=O)Cc2ccccc2)OCCCC[C@H](C)Oc2ccc(NC(=O)Nc3cccc4ccccc34)cc2C1=O	24	i	i
COC(=O)C[C@@H]1CC[C@H]2[C@H](COc3ccc(NC(=O)C4CCOCC4)cc3C(=O)N2C)O1	nt	i	i
